This is an account of results in PMC3592994 (Hepatology (Baltimore, Md.), 2013).

Data set [1] has as its system Bsep, Mdr2, Ost-β, Sult2a1, Shp, Ntcp. The data set can be described thus: Hepatic gene expression in gavaged mice. Type of data set: in vivo, mouse. Put shortly: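 Female C57BL6 mice aged 7–8 weeks were gavaged twice daily for 2 days with 200 μL 20% cyclodextrin, 50 mg/kg cholic acid, or cholic acid plus 500 mg/kg test compound. Livers were harvested at 4 pm on day 2 after an 8-h fast, and hepatic gene expression was measured. Data are mean ± SEM, n = 6, by one-way ANOVA.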

Data set [2] deals with BSEP, SHP. The data set can be described thus: BSEP and SHP gene expression in primary human hepatocytes. Format: cell-based. The following applies: 50 μM, 24 hours.
The subject of data set [3] is BSEP, SHP, CYP7A1. Format: cell-based, human. The following applies: 50 μM, 24 hours; for induction of BSEP gene expression: scrambled siRNA group; for repression of CYP7A1 expression: siScramble group; for induction of SHP gene expression: siScrambled group, versus vehicle.
Data set [4] addresses T1, FXRα2 (Homo sapiens, UniProt Q96RI1).
T1 sequence (Q96RI1 1-472 isoform Q96RI1-2): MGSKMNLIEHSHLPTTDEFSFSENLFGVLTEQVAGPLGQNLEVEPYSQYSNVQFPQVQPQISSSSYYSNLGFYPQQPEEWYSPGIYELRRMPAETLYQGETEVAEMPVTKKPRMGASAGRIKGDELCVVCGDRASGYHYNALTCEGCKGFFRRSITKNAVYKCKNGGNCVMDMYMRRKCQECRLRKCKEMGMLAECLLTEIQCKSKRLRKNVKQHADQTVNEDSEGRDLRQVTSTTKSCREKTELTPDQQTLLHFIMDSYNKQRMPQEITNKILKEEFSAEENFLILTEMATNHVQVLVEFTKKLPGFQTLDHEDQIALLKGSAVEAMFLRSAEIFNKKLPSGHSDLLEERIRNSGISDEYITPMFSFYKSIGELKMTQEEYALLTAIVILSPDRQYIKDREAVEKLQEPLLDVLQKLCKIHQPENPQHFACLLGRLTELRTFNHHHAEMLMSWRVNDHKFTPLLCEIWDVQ
T1 sequence (P19793 1-462 partner): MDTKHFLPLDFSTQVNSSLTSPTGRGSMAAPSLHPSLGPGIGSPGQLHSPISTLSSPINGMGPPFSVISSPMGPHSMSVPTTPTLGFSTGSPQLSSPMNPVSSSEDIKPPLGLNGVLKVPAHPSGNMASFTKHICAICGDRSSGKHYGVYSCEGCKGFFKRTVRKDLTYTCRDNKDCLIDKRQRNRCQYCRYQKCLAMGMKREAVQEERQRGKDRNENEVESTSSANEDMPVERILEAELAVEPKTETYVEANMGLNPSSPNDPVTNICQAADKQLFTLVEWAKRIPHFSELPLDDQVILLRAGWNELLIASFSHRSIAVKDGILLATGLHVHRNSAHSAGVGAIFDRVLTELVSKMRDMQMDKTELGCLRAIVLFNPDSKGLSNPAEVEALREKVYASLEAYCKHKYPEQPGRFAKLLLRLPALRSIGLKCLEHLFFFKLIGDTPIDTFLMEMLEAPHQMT
Format: cell-based. The following applies: for FXR transactivation relative to vehicle-treated control: 50 μM compound; for FXR transactivation relative to vehicle-treated control / EC50: 24 hours; for EC50: read-out: EC50 of FXR transactivation, agonist mode, 0-100 μM.

In data set [5] the target is T2, FXR-LBD (Homo sapiens, UniProt Q96RI1).
T2 sequence (Q96RI1 244-472 isoform Q96RI1-2): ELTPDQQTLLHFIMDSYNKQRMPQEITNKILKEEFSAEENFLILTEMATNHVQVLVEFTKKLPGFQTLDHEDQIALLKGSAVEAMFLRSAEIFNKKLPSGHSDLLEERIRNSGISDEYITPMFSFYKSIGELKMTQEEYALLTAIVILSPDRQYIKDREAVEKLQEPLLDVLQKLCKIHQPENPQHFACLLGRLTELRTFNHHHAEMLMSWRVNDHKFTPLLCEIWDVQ
The data set can be described thus: HTRF cofactor. The following applies: for CDCA-mediated recruitment of SRC-1 peptide to FXR-LBD: 9 or 100 μM CDCA, 0-600 μM compound, dose-dependent; for recruitment of SRC-1 peptide to FXR-LBD by compound alone: agonist mode, no CDCA. Format: biochemical. On the technique in general: In TR-FRET formats the signal depends on donor and acceptor labels being close together.

Data set [6] relates to FXR-mediated bile acid efflux in Huh7 cells. The data set can be described thus: Huh7 3H-taurocholic acid efflux. Format: cell-based, human. An outline of the steps: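 Huh7 cells were pretreated overnight with vehicle or 0.5 μM GW4064 with or without 25–50 μM test compound. Cells were washed for 1.5 h, then ³H-taurocholic acid efflux over 5 min was measured. Data are mean ± SEM, n = 3, by one-way ANOVA.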

The test system of data set [7] is BSEP. Put plainly: BSEP protein western blot in Huh7 cells. Type of data set: cell-based, human. The following applies: 0.5 μM GW4064, 24 hours.
In data set [8] the test system is FGF19. The data set can be described thus: Secreted FGF19 in Huh7 cell culture media. Type of data set: cell-based, human. The following applies: for levels of secreted FGF19: 0.5 μM GW4064. Put shortly: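 Huh7 cells were incubated for 24 h with 0.5 μM GW4064 plus 0–100 μM test compound. FGF19 secreted into the culture medium was then assayed. Data are mean ± SEM, n = 3, by one-way ANOVA.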

Data set [9] can be described thus: Serum PM5S in gavaged mice by UPLC/MSMS. Format: in vivo, mouse. An outline of the steps:
(§1)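 Female C57BL6 mice aged 7–8 weeks were orally gavaged twice daily for 2 days (day 1 at 5:30 and 10:30 pm; day 2 at 8:30 am and 1:30 pm). Groups received 200 μL 20% cyclodextrin, 50 mg/kg cholic acid, or cholic acid plus 500 mg/kg test compound. After an 8-h fast, serum was collected at 4 pm on day 2 and analysed by UPLC/MSMS. Data are mean ± SEM, n ≥ 6, by one-way ANOVA.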

Data set [10] in a line: Serum bile acid concentrations in gavaged mice. Format: in vivo, mouse. The following applies: CA+PM5S co-gavaged mice versus vehicle or CA groups. An outline of the steps:
as §1

Data set [11] deals with BSEP. Put plainly: BSEP gene expression in Huh7 cells. Type of data set: cell-based, human. An outline of the steps: (§2)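 Relative mRNA was quantified by qPCR. Data are mean ± SEM, n = 3, by one-way ANOVA against the agonist-alone or vehicle group.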
The test system of data set [12] is FGF19. Put plainly: FGF19 gene expression in Huh7 cells. Type of data set: cell-based, human. The following applies: 25-100 μM PM5S, 0.5 μM GW4064, 24 hours. Put shortly: as §2
Data set [13] deals with SHP and MDR3. The data set can be described thus: SHP and MDR3 gene expression in Huh7 cells. Format: cell-based, human. The following applies: 0-100 μM PM5S, 0.5 μM GW4064, 24 hours. An outline of the steps:
as §2

The test system of data set [14] is primary human hepatocytes. The following applies: primary human hepatocytes ref 19; cited from earlier work.
Data set [15] has as its system NTCP. The following applies: NTCP-transfected Xenopus laevis oocytes ref 19; cited from earlier work.
Data set [16] deals with BSEP. The following applies: X. laevis oocytes expressing BSEP ref 20; cited from earlier work.

Structures are written as SMILES. Where a name gives a salt, the structure may show the parent alone.

Consider `C[C@H](CCC(=O)O)[C@H]1CC[C@H]2[C@@H]3[C@H](O)C[C@@H]4C[C@H](O)CC[C@]4(C)[C@H]3C[C@H](O)[C@]12C` [CA, cholic acid, reference compound], for which the “Hepatic gene expression levels of Bsep, Mdr2, Ost-β, and Sult2a1” value in data set [1] (CA group, 50 mg/kg versus vehicle) is “significantly induced”.

In turn, `C[C@H](CCC(=O)O)[C@H]1CC[C@H]2[C@@H]3[C@H](O)C[C@@H]4C[C@H](O)CC[C@]4(C)[C@H]3CC[C@]12C` [CDCA, chenodeoxycholic acid, reference compound] returned a BSEP expression induction in data set [2] of 7.5 fold. Also, in data set [3], the “induction of BSEP gene expression” value came out at 390%, the “repression of CYP7A1 expression” value was > 90% and the “induction of SHP gene expression” value stood at 481%.

As a reminder, the EC50 is the concentration needed to bring the measured effect to its halfway point. Regarding `C[C@H](O)[C@H]1CC[C@H]2[C@@H]3CC[C@H]4C[C@@H](OS(=O)(=O)[O-])CC[C@]4(C)[C@H]3CC[C@]12C.[Na+]` [EPAS, epiallo-pregnanediol 3-sodium sulfate], in data set [4], the “activity of FXR in presence of CDCA” value is on record as “inhibited”, the “FXR transactivation relative to vehicle-treated control” value stood at 183% and the EC50 was found to be 22.6 µM. In data set [5], the “CDCA-mediated recruitment of SRC-1 peptide to FXR-LBD” value (shortened to “CDCA-mediated recruitment”) is on record as “inhibited” and the “recruitment of SRC-1 peptide to FXR-LBD by compound alone” value (shortened to “recruitment … by compound alone”) is “unable to induce”.

In the case of `CC(=O)C1CCC2C3CC[C@@H]4C[C@@H](OS(=O)(=O)O)CC[C@]4(C)C3CC[C@]12C` (stereo partly drawn) [EPS, epipregnanolone sulfate], in data set [4], the “activity of FXR in presence of CDCA” value is “inhibited”, the “FXR transactivation relative to vehicle-treated control” value turned out to be 125% and the EC50 was determined as 15.1 µM. Moreover, in [5], the “CDCA-mediated recruitment” value is on record as “inhibited” and the “recruitment … by compound alone” value is “unable to induce”.

Regarding `CC(C)c1onc(-c2c(Cl)cccc2Cl)c1COc1ccc(/C=C/c2cccc(C(=O)O)c2)c(Cl)c1` [GW4064, reference compound], the 3HTC efflux result in data set [6] (0.5 μM GW4064 overnight, relative to vehicle) is “significantly increased”. For the same compound, the “increase in BSEP protein levels” value in [7] (relative to vehicle) stood at 1.5 fold. For the same compound, the “increase in secreted FGF19” value in [8] (0.5 μM GW4064, 24 hours) was 2.8 fold.

As for `CC(=O)[C@H]1CC[C@H]2[C@@H]3CC[C@H]4C[C@@H](OS(=O)(=O)O)CC[C@]4(C)[C@H]3CC[C@]12C` [PM5S, epiallopregnanolone sulfate], the “Serum PM5S mean concentration ± SEM” value in data set [9] (mice gavaged 50 mg/kg cholic acid + 500 mg/kg PM5S twice daily for 2 days) was 3208.6 ± 1847.1 µM. Also, the “Serum PM5S mean concentration ± SEM” value in [9] (mice gavaged 50 mg/kg cholic acid twice daily for 2 days) was 10.7 ± 9.6 µM. For the same compound, the “serum CA levels” value in [10] is “significantly raised”. Also, the “induction of Bsep and Mdr2 expression” value in data set [1] (CA+PM5S group compared to CA group) is on record as “significantly abrogated”. For the same compound, in [1] (CA+PM5S, CA and vehicle groups), the “Shp and Ntcp expression levels” value is “no differences”. Moreover, in data set [6] (cotreated with 25 or 50 μM PM5S, 0.5 μM GW4064), the “GW4064-induced increase in 3HTC efflux” value is on record as “abolished”. Further, the “GW4064-mediated BSEP protein expression” value in [7] (10 μM PM5S) was “inhibited”. Besides, the BSEP protein expression result in [7] (25-100 μM PM5S) is “completely abolished”. In addition, in data set [11] (all PM5S concentrations tested, 50 μM CDCA, 24 hours), the “CDCA-mediated BSEP expression” value was “significantly reduced”. The “GW4064-mediated BSEP gene expression” value in data set [11] (increasing PM5S doses (0-100 μM), 0.5 μM GW4064, 24 hours) is recorded as “completely abolished”. For the same compound, the “levels of secreted FGF19” value in data set [8] (50 μM and 100 μM PM5S) is “reaching significance”. For the same compound, in [8] (cotreatment with 10 μM and 25 μM PM5S), the “levels of secreted FGF19” value is reported as “trend towards a reduction”. In addition, the “GW4064-mediated FGF19 gene expression” value in data set [12] is “significantly reduced”. Moreover, in data set [13], the “GW4064-mediated SHP and MDR3 gene expression” value is “significantly abrogated”. Besides, in data set [2], the BSEP expression result was “modestly increased” and the SHP expression induction result is given as “to a lesser extent than CDCA”. For the same compound, in data set [4], the “PM5S concentrations abrogating CDCA-mediated FXR transactivity” value was ≥ 5 µM, the “FXR transactivation relative to vehicle-treated control” value is 182% and the half-maximal effective concentration (EC50) was > 83 µM. In [5], the “CDCA-mediated recruitment” value was “able to inhibit” and the “recruitment … by compound alone” value is given as “unable to potentiate”. Also, in data set [3], the “induction of BSEP gene expression” value came out at 160%, the “repression of CYP7A1 expression” value is > 90% and the “induction of SHP gene expression” value amounted to 200%. The “Na+-dependent and Na+-independent influx of taurocholate” value in [14] is on record as “reduce”. For the same compound, in data set [15], the “taurocholate uptake by NTCP” value is reported as “competitively inhibit”. In data set [16], the “efflux of bile acids” value is “reduce the efflux”.
